High-throughput results (PubChem BioAssay)
KCNK3 inh: human KCNK3 channel inhibition, primary screen; 0.84% of 340,000 active; CHO-KCNK3 thallium flux, FluxOR fluorescence; hits give low values; B-score at 10 µM; O14649;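 active means B-score under library mean minus 4 SD, starting fluorescence ratio at most library mean plus 5 SD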;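 further: more negative B-score means stronger inhibition of thallium flux through KCNK3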
Target sequence (O14649 whole entry, looked up): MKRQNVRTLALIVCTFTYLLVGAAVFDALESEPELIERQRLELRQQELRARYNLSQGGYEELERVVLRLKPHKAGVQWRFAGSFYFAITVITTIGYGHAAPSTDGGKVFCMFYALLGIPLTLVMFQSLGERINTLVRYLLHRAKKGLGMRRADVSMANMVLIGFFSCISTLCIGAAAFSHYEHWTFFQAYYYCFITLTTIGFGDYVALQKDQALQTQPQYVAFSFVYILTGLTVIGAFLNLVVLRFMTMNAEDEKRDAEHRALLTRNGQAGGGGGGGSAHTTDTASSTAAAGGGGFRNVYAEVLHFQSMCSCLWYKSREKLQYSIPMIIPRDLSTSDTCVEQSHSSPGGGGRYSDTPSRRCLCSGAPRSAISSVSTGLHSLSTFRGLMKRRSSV
KCNK9 block: human KCNK9 channel inhibition. Q9NPC2. B-score at 10 µM. HEK293 KCNK9, FluxOR thallium flux fluorescence; hits give low values. 1.2% of 310,000 active;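 active means ratio B-score over 3 SD below the library mean, with starting fluorescence within 5 SD of its mean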;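 further: negative B-score means less thallium flux so channel inhibition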
hERG protect: shields human hERG channel from block by proarrhythmic agents. Q12809. CHO-hERG, FluxOR thallium flux, dofetilide IC70 present. activation (rescue from dofetilide block), less the hit threshold, % at 10 µM. 0.51% of 310,000 active. AID 1511;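 active means activation above the mean of controls blocked by dofetilide plus 5 SD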;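 further: thallium influx through hERG after potassium depolarization seen as dye fluorescence rise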
KCNQ1 block: blocks the human KCNQ1 potassium channel | CHO-K1 KCNQ1, FluxOR thallium flux fluorescence; hits give high values | B-score at 10 µM | 1.3% of 310,000 active | AID 2642;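 active means compounds whose thallium flux B-score, printed positive for inhibition, exceeds three library SD while starting fluorescence stays within three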;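 further: channel opened by potassium depolarization with thallium stimulus after 20 min compound exposure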
Kir21 inh: Kir2.1 (mouse) channel inhibition | HEK293-Kir2.1, FluxOR thallium flux fluorescence; hits give low values | B-score at 10 µM | 0.85% of 310,000 active | AID 1672;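 active means fluorescence ratio B-score at or below minus 3 SD of library scores, with starting-brightness B-score within 2 SD, cut at about -4.2 in these data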;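 further: channel flux triggered by added potassium and thallium sulfate stimulus; B-score of peak minus minimum fluorescence over baseline after thallium stimulus; more negative B-score means stronger Kir2.1 block with less thallium influx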
KCNQ1 act: potentiates or activates the human KCNQ1 potassium channel; P51787; CHO-K1 KCNQ1, thallium flux FluxOR fluorescence; hits give high values; B-score at 10 µM; 0.35% of 310,000 active; AID 2648;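 active means fluorescence ratio B-score, a plate-corrected score, at least three library SD, with initial intensity B-score within 5 SD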
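Medium – assay buffer, equal DMSO in all wells · Material – CHO-K1 cell line with stable KCNQ1 potassium channel expression · Signal – kinetic FluxOR thallium fluorescence, 10-s 1-Hz baseline, 110-s post-stimulus read · Compound – single concentration per compound, DMSO matched to controls · Schedule – 37 °C overnight plating, 90-min dark dye load, 20-min compound pretreatment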
* hit, by the source's call; i = inactive; / = no result given. The list is not random: actives were taken first. Their share in the collection is about 3.8%.

SMILES | KCNK3 inh | KCNK9 block | hERG protect | KCNQ1 block | Kir21 inh | KCNQ1 act
Cc1cc(OCC(=O)Nc2ccccc2N2CCCCC2)ccc1C(C)C | i | i | -10.4 | i | -1.19 | i
CCOC(=O)c1c(-n2c(C)cc(C=O)c2C)sc2c1CCCC2 | i | i | -19.0 | i | -4.59* | i
CCC(=O)Nc1ccc(N2CCCCC2)c(C(=O)Nc2ccc(OC)cc2)c1 | i | i | -11.1 | i | 1.36 | i
COc1cc(/C=C/C(=O)OCC(=O)NCCN2C(=O)CSC2=O)ccc1OCC#N | i | / | / | / | / | /
COc1ccccc1NC(=O)C(C)OC(=O)COc1cccc2c1OC(C)(C)C2 (stereo not drawn) | i | i | -16.4 | i | -4.61* | i
CC(=O)c1c(-c2ccccc2)c2cc([N+](=O)[O-])ccc2[nH]c1=O | i | i | -3.8 | i | 0.73 | 8*
Cc1cccc(NC(=O)CSc2nnc(C)n2Cc2ccccc2)c1 | i | i | -4.9 | i | 0.01 | i
O=C(NC(=S)N1CCN(c2ccccc2)CC1)c1ccccc1 | i | i | 10.3* | i | -0.72 | 20*
O=C(NCc1ccccc1)c1cnc(Cl)c(Cl)c1 | i | i | -10.7 | i | 0.42 | i
O=C(N/N=C/c1cccc(Br)c1)c1ccc(Cn2cc(Br)cn2)o1 | i | -7.47* | -16.6 | i | 0.62 | i
COc1ccc(Cc2nc(C(=O)Nc3ccc(Cl)cc3)cs2)cc1 | -17.9* | i | -11.1 | i | 0.18 | i
CCC(Cc1ccccc1)NC(=O)CCc1ccccc1 (stereo not drawn) | i | i | -6.1 | i | -5.08* | i
CCCCN(Cc1cccs1)S(=O)(=O)c1csc(C(N)=O)c1 | i | i | -9.0 | i | -7.81* | i
CC(C)c1nc2sc3c(=O)[nH]c(=S)[nH]c3c2c2c1CCC2 | / | i | -3.5 | i | 2.28 | 21*
COC(=O)Cc1c[nH]c2cccc(OCC(O)CN(Cc3ccc([N+](=O)[O-])cc3)C(C)(C)C)c12 (stereo not drawn) | i | -7.77* | -11.2 | i | -1.44 | i
CCN(CC)c1ccc(/C=C/c2nc3ccccc3s2)cc1 | / | i | -8.2 | 8* | -3.9 | i
COc1cc(NC(=O)CN2C(=O)NC(C)(c3ccccc3)C2=O)c(C)cc1[N+](=O)[O-] (stereo not drawn) | i | i | -14.9 | i | 0.42 | i
COc1ccc(C)cc1NC(=O)C(=O)NNC(=O)COc1ccc(Cl)cc1 | i | i | 87.7* | i | 0.12 | 59*
Cc1cc(NC(=O)CSCC(=O)Nc2nc3ccc(F)cc3s2)no1 | i | / | / | / | / | /
CC(C)C(NC(=O)c1ccc(Cl)cc1Cl)C(=O)N1CCN(S(=O)(=O)c2ccccc2)CC1 (stereo not drawn) | i | / | / | / | / | /
COc1ccc(C)cc1NC(=O)C(OC(=O)c1cc(C)oc1C)c1ccccc1 (stereo not drawn) | i | i | -9.5 | i | 0.64 | i
COc1cccc(NC(=S)NCCC(c2ccccc2)c2ccccc2)c1 | i | i | -9.6 | 10* | -0.59 | i
O=C(Nc1ccccc1N1CCCC1)c1ccccc1F | i | i | -2.1 | i | 1.74 | i
Cn1nc(C(F)(F)F)c2cc(NC(=O)OCc3ccc(C(C)(C)C)cc3)sc21 | i | i | -12.4 | 7* | 0.55 | i
Cc1noc(C(=O)N2CCN(c3ccccc3)CC2)c1Cl | i | i | -6.3 | i | -0.02 | i
SMILES | KCNK3 inh | KCNK9 block | hERG protect | KCNQ1 block | Kir21 inh | KCNQ1 act
O=C(Nc1ccccc1)Nc1ccc(O)c2ccccc12 | i | i | -22.8 | 6* | -0.08 | i
Cc1ccc(N2C(=O)CSC2c2cccnc2)c(Cl)c1 (stereo not drawn) | i | i | -5.6 | i | 0.28 | i
CC(C)(C)n1nnnc1C(c1cccc(C(F)(F)F)c1)N1CCC(O)CC1 (stereo not drawn) | i | i | -2.0 | i | 0.62 | i
O=C(CSc1ccncc1)Nc1ccc2ccccc2c1 | i | i | -9.2 | i | 0.81 | i
O=C(COC(=O)c1ccc(Br)o1)NCC(=O)Nc1ccc(F)cc1 | i | / | / | / | / | /
Cn1c(=O)c(Nc2ccc(Cl)cc2)c2c3c(cccc31)C(=O)c1ccccc1-2 | / | i | -8.0 | 9* | -7.08 | i
CCOc1ccc(NC(=O)CN(C)C(=O)CCc2ccccc2Cl)cc1OCC | i | i | -22.1 | i | 0.24 | i
COc1ccc(NC(=O)NNS(=O)(=O)c2ccc(OC)c(OC)c2)c(OC)c1 | i | i | -12.6 | i | 0.54 | i
CS(=O)(=O)Nc1nc2n(n1)C(c1ccccc1)C=C(c1ccc(Br)cc1)N2 (stereo not drawn) | i | i | -17.3 | 12* | -4.41 | i
O=c1[nH]cnc2scc(-c3ccccc3)c12 | i | i | -6.9 | i | -0.55 | i
CC1CCc2sc(C(=O)NC3CCCCC3)cc2C1 (stereo not drawn) | i | / | / | / | / | /
CCCOc1ccc(/C(O)=C2/C(=O)C(=O)N(CCCn3ccnc3)C2c2ccco2)cc1 (stereo not drawn) | i | i | 6.8* | i | 0.84 | i
CCC(=O)N(CCc1ccccc1)Cc1cc2cc3c(cc2[nH]c1=O)OCO3 | i | i | -11.0 | i | 0.01 | i
O=C(COC(=O)CC(c1ccccc1)c1ccccc1)NCc1ccccc1 | i | i | -10.6 | i | -5.81* | i
COc1ccc(C(=O)NCS(=O)(=O)c2ccc(C)cc2)cc1 | i | i | -14.4 | i | -1.17 | i
COc1ccccc1OC(=O)Nc1ccc(Cl)cc1 | i | i | -10.2 | 6* | 1.2 | i
O=C(Nc1cccc(O)c1)c1cc(S(=O)(=O)N2CCCC2)ccc1Cl | i | i | -3.9 | i | -1.11 | i
Cc1sc(NC(=O)COc2ccccc2)c(C#N)c1-c1ccccc1 | i | i | -4.9 | i | -2.6 | i
Cc1cc(C)c(C)c(S(=O)(=O)N2CCSCC2)c1C | i | i | -5.4 | i | -4.45* | i
O=C(Nc1nccs1)c1cc(-c2ccccc2)nc2ccccc12 | i | -6.74* | -14.3 | i | 0.83 | i
O=C(NCC1(c2ccccc2)CCCC1)c1ccccc1Br | i | i | -4.3 | i | -5.3* | i
CCc1ccc(C2C(C#N)=C(N)SC(N)=C2C#N)cc1 | i | i | -12.9 | i | -1.28 | i
